Like-named read-outs stand apart in the source and are kept apart here.
Experiments:
rats = settings: 230 µmol/kg b.w. ref Lash et al., 1994; cited from earlier work
male Sprague-Dawley rats = assay type: in vivo, rat; settings: 230 µmol/kg b.w. i.p.; for BUN levels compared to control (saline-treated) rats / AST and ALT levels: 24 h after dosing; for AST and ALT levels: vs saline-treated rats; for Urine protein/creatinine ratio: vs saline; for nephrotoxicity based on the biochemical endpoints assayed: equimolar comparison; for urine volume: saline-treated rats 0.20 ± 0.04 dL
kidneys of male rats = assay: Kidney histopathology, grading of tubular necrosis in inner and outer zone; assay type: in vivo, rat; settings: 230 µmol/kg b.w. i.p., 24 h post treatment
[1] = Reactivity toward GSH in phosphate buffer pH 7.4 at 37°C; assay type: physicochemical
Summary of the method: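 Test compound (0.459 mM) and GSH (1.53 mM) were incubated in 0.1 M KH2PO4/0.1 M KCl/5 mM Na2EDTA, pH 7.4, in a shaking bath at 37°C. Aliquots were taken every 5–10 min for up to 60 min and TFA-acidified. Analysis was C18 HPLC with an acetonitrile/0.1% TFA gradient, reading UV 220 nm for sulfoxide loss and 260 nm for products. Diastereomer half-lives came from first-order kinetics. Conjugates (3 mM compound, 10 mM GSH, 1 h) were isolated and identified by positive-ESI LC/MS-TOF.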

[2] = system: isolated rat renal proximal tubule cells; settings: cited from earlier work
[3] = Reaction with GSH in the presence of filtered rat liver cytosol; assay type: in vitro ADME; settings: for Half-life +GSH + Cytosol: 0.459 mM compound, 1.53 mM GSH, filtered rat liver cytosol 2 mg/mL, 37°C; for reduction of half-life in the presence of liver cytosol: +GSH + cytosol vs +GSH alone
Summary of the method: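 Rat liver cytosol came from male Sprague-Dawley rats (180–225 g). It was filtered three times through centrifugal filters with pH 7.4 phosphate buffer to strip GSH and small molecules, and protein was measured by Lowry. Test compound (0.459 mM), GSH (1.53 mM) and cytosol (2 mg/mL) were incubated at 37°C. Aliquots were taken every 2.5 or 5 min, TFA-acidified, and run on C18 HPLC with UV detection. Diastereomer half-lives came from first-order kinetics.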

[4] = ref Commandeur et al., 1991; cited from earlier work

Molecule	BUN levels compared to control (saline-treated) rats (male Sprague-Dawley rats)	kidney region primarily affected by lesions (kidneys of male rats)	reaction with GSH (formation of glutathione conjugates) [1]	Half-life +GSH + Cytosol [3]	reduction of half-life in the presence of liver cytosol [3]	other results
N[C@@H](CSC(Cl)=CCl)C(=O)O [DCVC, S-(1,2-dichlorovinyl)-L-cysteine]	–	–	–	–	–	kidney histopathology (rats): scattered, patchy foci of tubular necrosis
CC(=O)N[C@@H](C[S+]([O-])C(Cl)=CCl)C(=O)O (stereo partly drawn) [NA-DCVCS, N-acetyl-S-(1,2-dichlorovinyl)-L-cysteine sulfoxide]	approximately 3 fold	cortico-medullary proximal tubules (S2–S3 segments)	the corresponding glutathione conjugates were detected	–	–	Urinary excretion of glucose over 24 h compared to saline-treated rats (male Sprague-Dawley rats): 89 fold; AST and ALT levels (male Sprague-Dawley rats): not different from saline-treated rats; Urine protein/creatinine ratio (male Sprague-Dawley rats; 24 h urine): elevated; nephrotoxicity based on the biochemical endpoints assayed (male Sprague-Dawley rats): less nephrotoxic than DCVCS; cytotoxicity ([2]; isolated rat renal proximal tubule cells ref Werner et al., 1996): more cytotoxic than NA-DCVC
CC(=O)N[C@@H](C[S+]([O-])C(Cl)=CCl)C(=O)O (single isomer, unassigned) [NA-DCVCS I, N-acetyl-S-(1,2-dichlorovinyl)-L-cysteine sulfoxide]	–	–	–	5.4 min	2 fold	–
S-(1,2-dichlorovinyl)-L-cysteine sulfoxide [DCVCS, reference compound]	7 fold	outer cortical proximal tubules (S1–S2 segments)	the corresponding glutathione conjugates were detected	–	–	anuric rats (male Sprague-Dawley rats; 24 h): two out of the four; Glucose excretion (male Sprague-Dawley rats; 24 h urine, rats anuric or producing little urine): not different than saline-treated rats; urine volume (male Sprague-Dawley rats; 24 h urine): 0.05 ± 0.07 dL
CC(=O)N[C@@H](CSC(Cl)=CCl)C(=O)O [NA-DCVC, N-Acetyl-S-(1,2-dichlorovinyl)-L-cysteine]	approximately 3 fold	cortico-medullary proximal tubules (S2–S3 segments)	not reactive with GSH	–	–	Urinary excretion of glucose over 24 h compared to saline-treated rats (male Sprague-Dawley rats): 113 fold; AST and ALT levels (male Sprague-Dawley rats): not different from saline-treated rats; Urine protein/creatinine ratio (male Sprague-Dawley rats; 24 h urine): elevated; urine volume (male Sprague-Dawley rats; 24 h urine): 0.32 ± 0.11 dL; nephrotoxicity based on the biochemical endpoints assayed (male Sprague-Dawley rats): less nephrotoxic than DCVCS; mutagenicity in the Ames test [4]: strong mutagen; cytotoxicity ([2]; isolated rat proximal tubule cells ref Commandeur et al., 1991): less cytotoxic then DCVC
S-(1,2-dichlorovinyl)-L-cysteine sulfoxide [DCVCS II, reference compound]	–	–	–	3.1 min	2 fold	–
CC(=O)N[C@@H](C[S+]([O-])C(Cl)=CCl)C(=O)O (single isomer, unassigned) [NA-DCVCS II, N-acetyl-S-(1,2-dichlorovinyl)-L-cysteine sulfoxide]	–	–	–	2.3 min	10 fold	–
S-(1,2-dichlorovinyl)-L-cysteine sulfoxide [DCVCS I, reference compound]	–	–	–	1.4 min	10 fold	–

From PMC3557599 (Toxicology and applied pharmacology, 2012)
